This is one part of a sample in which hits are shown more often than they occur.
PGC1a Ac signal: raises PGC1a acetylation signal in U2OS cells | hit rate 0.21% among 350,000 | AID 651723 | U2OS PGC1a acetylation AlphaScreen, overnight | activation, % at 15.6 µM;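 active means every replicate reaching activation of at least 50%, whatever the mean replicate activation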;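 further: hits raise the AlphaScreen acetylation signal above neutral controls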
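Incubation: overnight compound treatment, 37 °C. System: U2OS cells transduced with flag-tagged PGC1a and GCN5 acetyltransferase. Detection: AlphaScreen lysate read. Compound: single-point compound dosing.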
Numbers stand for hits; i = inactive.

SMILES	PGC1a Ac signal
C=CS(=O)(=O)N(Cc1ccccc1Br)[C@H](CO)Cc1ccccc1	i
CCOc1ccccc1CNC(=O)c1cc2oc3ccccc3c2n1C	88.1
COc1ccc(NC(=O)N(C)C[C@@H]2OCCCC[C@@H](C)Oc3ccc(NC(=O)Cc4ccccc4)cc3C(=O)N([C@H](C)CO)C[C@@H]2C)cc1	i
COc1ccc(CCNC(=O)c2ccc(Cl)cc2)cc1	81.1
COc1ccc(S(=O)(=O)Nc2ccc3c(c2)C(=O)N([C@H](C)CO)C[C@H](C)[C@H](CN(C)S(=O)(=O)c2cn(C)cn2)OCCCC[C@@H](C)O3)cc1	i
Cc1ccc(/C(N)=N/OC(=O)c2ccco2)cc1	62
O=C(Cn1nc(C(=O)O)c2ccccc2c1=O)Nc1cccc(Br)c1	i
CCn1c(CNc2ccc(C)cc2)nnc1SCC(N)=O	76.4
CN(CC(=O)Nc1ccc(F)c(F)c1)S(=O)(=O)c1cccc2nsnc12	63
O=C(COc1cccnc1[N+](=O)[O-])NCCc1ccc(Cl)cc1	i
O=C(C[C@H]1C[C@H]2c3cc(NC(=O)C4CCC4)ccc3O[C@H]2[C@H](CO)O1)NCc1ccc(-c2ccccc2)cc1	i
CC(C)(C)NCCC(O)c1cc(C(F)(F)F)nc2c(C(F)(F)F)cccc12 (stereo not drawn)	70.0
C#CC(=O)N(c1ccc(OC)c(OC)c1)C(C(=O)NC1CCCC1)c1cccs1 (stereo not drawn)	i
CC(=O)N1N=C(c2ccco2)CC1c1ccco1 (stereo not drawn)	i
O=C(OCc1nnc(-c2ccccc2)o1)C1=COCCO1	i
CC1CC(C)CN(S(=O)(=O)c2ccc(C(=O)NCCCn3ccnc3)cc2)C1 (stereo not drawn)	579.5
C[C@H]1CN([C@@H](C)CO)C(=O)c2cc(C#CC(C)(C)O)cnc2O[C@@H]1CN(C)C(=O)C1CCC1	i
O=C(OCc1cnc(Cl)s1)c1cccs1	i
N#CC1=C(N)Oc2c(ccc3ccccc23)C1c1ccsc1 (stereo not drawn)	57
N#Cc1ccccc1S(=O)(=O)N1CCN(Cc2cc3c(cc2Br)OCCO3)CC1	105
O=C(c1ccc(Cl)cc1)C(Cn1cncn1)C(Sc1ccccc1)c1ccccc1 (stereo not drawn)	i
COCCSc1ccccc1C(=O)Nc1cc(C)on1	i
COC(=O)Cn1ccc(-c2ccc(Cl)cc2)c(C#N)c1=O	i
Cn1nnnc1Sc1ncnc2scc(-c3ccc(C#N)cc3)c12	74
O=C(c1cc(-c2ccccc2)nc2ccccc12)N1N=C(C(F)F)CC1(O)C(F)F (stereo not drawn)	i
SMILES	PGC1a Ac signal
O=P(CCCCCCCCCP(=O)(c1ccccc1)c1ccccc1)(c1ccccc1)c1ccccc1	i
C=CCn1c(SCC(=O)NC(=O)NCc2ccco2)nc2sc(CC)cc2c1=O	56.6
CC(C)CC#Cc1cnc2c(c1)C(=O)N([C@@H](C)CO)C[C@@H](C)[C@H](CN(C)C(=O)c1ccccc1)O2	i
O=C(Nc1ccc(N2CCN(Cc3ccccc3F)CC2)cc1)c1ccc([N+](=O)[O-])o1	i
Cc1cc(NC(=O)CCS(=O)(=O)c2nc(-c3ccccc3)cc(C(F)(F)F)n2)no1	i
O=C(COC(=O)c1ccc([N+](=O)[O-])s1)Nc1ccc(F)cc1	106.3
CC1CN(C2CCN(C(=O)c3cccc(Cl)c3)CC2)CC(C)O1 (stereo not drawn)	i
CO[C@H]1CN(C)C(=O)c2ccc(NS(=O)(=O)c3ccccc3)cc2OC[C@H](C)N(C(=O)NC(C)C)C[C@@H]1C	i
COc1ccc(C[C@@H]2OC3(C=CC(=O)C=C3)O[C@H]2Cc2ccc(OC)cc2)cc1	i
N#Cc1ccc(Oc2cccnc2)cc1C#N	53
CCCCC(O)(CCCC)C(=O)N/N=C(\C)c1ccc(Cl)cc1	i
C[C@@H]1CN([C@@H](C)CO)C(=O)CCCn2cc(nn2)CO[C@H]1CN(C)Cc1ccc2c(c1)OCO2	i
O=S(=O)(c1cnccc1N1CCN(/N=C/c2ccccc2)CC1)N1CCCCC1	i
N#Cc1sc2nccc(Nc3ccccc3)c2c1N	i
CC(C)CC#Cc1ccc([C@@H]2[C@H](CO)N3CCCCN(S(=O)(=O)Cc4ccccc4)C[C@@H]23)cc1	61
O=C(Cc1cccc(NC(=O)C2CCCN(C(=O)c3ccccc3)C2)c1)Nc1cccc(C(=O)N2CCOCC2)c1 (stereo not drawn)	i
CC(=O)CS(=O)(=O)c1ccc(Oc2ccc(S(=O)(=O)CC(C)=O)cc2)cc1	i
COc1ccccc1CN=Cc1[nH]c2ccc(Br)c(Cl)c2c1O	52
COc1ccc(NC(=O)CN(C)C(=O)c2cnc(Cl)c(Cl)c2)cc1	i
C[N+]1(C)CCC(=C2c3ccccc3CC(=O)c3sccc32)CC1	i
Nc1ncc([N+](=O)[O-])c(N2CCCCCC2)n1	i
COc1cccc(S(=O)(=O)N(C)C[C@@H]2Oc3cc(C4=CCCC4)ccc3S(=O)(=O)N([C@H](C)CO)C[C@@H]2C)c1	58.6
C[C@@H]1CN([C@@H](C)CO)S(=O)(=O)c2ccc(C3=CCCCC3)cc2O[C@H]1CN(C)C	i
Cc1ccc(S(=O)(=O)CCSC(=N)N)cc1	67
CC(C)(C)S(=O)N1Cc2cc(C(=O)NCc3ccc(Oc4ccccc4)cc3)nc(-c3cccc(-c4cc5ccccc5o4)c3)c2[C@H]1CCO (stereo partly drawn)	62
SMILES	PGC1a Ac signal
CCOc1ccc2nc(NCCNC(=O)Nc3ccccc3)c(C#N)cc2c1	i
OC[C@@H]1[C@H](c2ccc(/C=C/c3ccccc3)cc2)[C@H]2CN(CCC(F)(F)F)CCCCN12	67
O=C(CC(C(=O)O)c1c[nH]c2ccccc12)c1ccccc1 (stereo not drawn)	i
O=C(Nc1cccc2[nH]ncc12)c1ccc(F)cc1	i
Nc1nc(SCC(=O)Nc2ccccc2Sc2ccc(Cl)cc2)n[nH]1	89
C[C@@H]1CN([C@@H](C)CO)C(=O)c2c(c3ccccc3n2C)-c2ccccc2CO[C@@H]1CN(C)C(=O)c1cc(Cl)cc(Cl)c1	96
CN(C)CCCNC(=O)CC1C[C@H](C(=O)N2CCCCC2)[C@@]2(CCc3ccccc3)c3[nH]c4ccccc4c3CCN2C1=O (stereo partly drawn)	99.0
COc1cccc(-n2c(Cc3cc(=O)[nH]c(=O)[nH]3)nnc2SCc2cccc(C(F)(F)F)c2)c1	i
O=C(CC1SC(=Nc2ccc3c(c2)OCCO3)NC1=O)Nc1ccc(F)cc1F (stereo not drawn)	189
C/C(N)=C(/C#N)C(=O)COc1ncnc2ccc(Br)cc12	90
C[C@H](CO)N1C[C@H](C)[C@@H](CN(C)C(=O)Nc2ccc(-c3cccs3)cc2)OCc2cnnn2CCCC1=O	i
CN(Cc1c(F)cccc1Cl)c1nnnn1-c1ccccc1	i
C[C@H](CO)N1C[C@H](C)[C@H](CN(C)S(=O)(=O)c2ccc(F)cc2)Oc2ccc(NS(=O)(=O)c3cn(C)cn3)cc2C1=O	i
O=C(NCc1ccc2c(c1)OCO2)c1nc(S(=O)(=O)Cc2ccccc2)ncc1Cl	74
O=c1[nH]c2nc(Cl)nc(Cl)c2[nH]1	i
CCC1(CC)Cc2ccccc2-c2nc(CN(C)C)[nH]c(=O)c21	53
CCC(=O)N1CCN(c2ccc(Cl)cc2NC(=O)c2ccc([N+](=O)[O-])o2)CC1	61.7
O=C(N/N=C\c1cccc([N+](=O)[O-])c1O)C1COc2ccccc2O1 (stereo not drawn)	74.8
C[C@H](CO)N1C[C@H](C)[C@@H](CN(C)Cc2ccc3c(c2)OCO3)Oc2cc(Br)ccc2S1(=O)=O	50.6
COc1cccc(-n2nnnc2S(C)(=O)=O)c1	200
CC1=C(C(=O)OCc2ccc3c(c2)OCO3)C(c2ccc(Cl)cc2)NC(=O)N1 (stereo not drawn)	i

Screening data deposited in PubChem by Broad Institute.
